Series [1] is described as follows: melting temperature; fluorescence melt of hairpins on a sequencing array, two-state fit, raised by 9.35 °C to match UV melts. The note with it: sodium 0.088 M. The essentials: (§1)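 With Cy3 and quencher oligos annealed, library hairpins on a sequenced MiSeq flow cell were imaged for Cy3 fluorescence in 50 mM Na-HEPES pH 8.0, 25 mM NaCl, in 2.5 °C steps up to 60 °C. Melting temperature and folding enthalpy were derived from bootstrapped two-state fits of signals normalised to pre-quench Cy3 and to control constructs. Four replicates were combined by inverse variance, with fitted temperatures raised by 9.35 °C to match UV melts.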

Series [2] is described as follows: folding enthalpy; higher = less favourable; fluorescence melt of hairpins on a sequencing array, two-state fit. The settings on record: sodium 0.088 M. The essentials:
as §1

The values below come from the array DNA melting data of Ke et al. (doi:10.1101/2024.01.08.574731).

Take GGTGAGGGAAACCTCATC (.(((((....))))).): the Tm in series [1] was 48.5 °C. In addition, the folding enthalpy in series [2] was -25.1 kcal/mol.

For the sequence GGTAAAGGAAACTTTGCC ((.((((....)))).)), the Tm in series [1] stood at 42.6 °C. Further, the folding enthalpy in series [2] was -28.6 kcal/mol.

Regarding GCTTGACGAAAGTCCAGC (((.(((....))).))), the Tm in series [1] came to 49.9 °C. Moreover, in series [2], the folding enthalpy was -26.6 kcal/mol.

With GCTATCCGAAAGGAAAGC (((.(((....))).))), the Tm in series [1] was determined as 49 °C. Also, the folding enthalpy in series [2] was -31.4 kcal/mol.

As for GCTATGCGAAAGCAAAGC (((.(((....))).))), the Tm in series [1] is 51.6 °C. Moreover, in series [2], the folding enthalpy was -36 kcal/mol.

As for GTAATCGAAAGATTATAC ((((((....)))..))), the Tm in series [1] was 33.4 °C. Further, the folding enthalpy in series [2] was -15.6 kcal/mol.

In the case of GATGCCGAAAGGCGAATC ((((((....)))..))), the Tm in series [1] was 36.9 °C. The folding enthalpy in series [2] was -9.65 kcal/mol.

Regarding GCCGTGCGAAAGCTGGGC (((..((....))..))), the Tm in series [1] is 59.5 °C. For the same sequence, the folding enthalpy in series [2] is -19.9 kcal/mol.

On to GAGTTACGAAAGTAGCTC (((.(((....))).))), for which the Tm in series [1] turned out to be 51.2 °C. Moreover, the folding enthalpy in series [2] was -34.5 kcal/mol.

For GCCCTGCGAAAGCGCGGC (((..((....))..))), in series [1], the Tm is 54.5 °C. In series [2], the folding enthalpy is -21.5 kcal/mol.

As for GATTCGGGAAACCGAGTC ((.((((....)))).)), the Tm in series [1] came out at 46.7 °C. In series [2], the folding enthalpy is -28 kcal/mol.

Consider GCCCCCGAAAGGGCGGC ((((((....))).))), for which, in series [1], the Tm worked out at 68.5 °C. Besides, the folding enthalpy in series [2] is -23.2 kcal/mol.

With GAGGCGGGAAACCGCTTC ((.((((....)))).)), in series [1], the Tm amounted to 51 °C. The folding enthalpy in series [2] is -15.9 kcal/mol.

Turning to GGGTATGGAAACGTACTC (.(((.(....).))).), the Tm in series [1] was 30.7 °C. Further, in series [2], the folding enthalpy is -13.4 kcal/mol.

For the sequence GCTGGGCGAAAGCCGGGC ((..(((....)))..)), in series [1], the Tm was determined as 55.6 °C. Also, the folding enthalpy in series [2] was -19.3 kcal/mol.

On to GCGAATCGTCGC ((((....)))), for which, in series [1], the Tm came to 47.7 °C. Also, the folding enthalpy in series [2] was -18 kcal/mol.

In the case of GACCCAACGAAAGTTGTC (((..(((....)))))), in series [1], the Tm came to 29 °C. Further, the folding enthalpy in series [2] is -10.5 kcal/mol.

Regarding GTAGACCGAAAGGTATAC (((.(((....))).))), in series [1], the Tm worked out at 51.7 °C. Also, the folding enthalpy in series [2] was -36 kcal/mol.

Consider GAAGTCGAAAGACTTC ((((((....)))))), for which, in series [1], the Tm was found to be 65.7 °C. Moreover, in series [2], the folding enthalpy is -34.2 kcal/mol.

For the sequence GGTAGAACGAAAGTTACC (((..(((....)))))), the Tm in series [1] worked out at 35 °C. Moreover, the folding enthalpy in series [2] was -17 kcal/mol.

With GAGTCCGAAAGGAGTCTC ((((((....)))..))), the Tm in series [1] worked out at 54.5 °C. Moreover, the folding enthalpy in series [2] is -25.1 kcal/mol.

Regarding GACCCACGAAAGTGAGTC (((.(((....))).))), the Tm in series [1] came to 51.2 °C. For the same sequence, the folding enthalpy in series [2] was -31.2 kcal/mol.

Regarding GATTCGCGAAAGCGCATC (((.(((....))).))), the Tm in series [1] amounted to 42.7 °C. Also, the folding enthalpy in series [2] is -21.5 kcal/mol.

Take GCACCGACGAAAGTCTGC (((..(((....)))))): the Tm in series [1] is 35.3 °C. Besides, the folding enthalpy in series [2] was -16.7 kcal/mol.

As to GAACCCGAAAGGGCCTTC ((((((....)))..))), in series [1], the Tm is 34.6 °C. Also, in series [2], the folding enthalpy is -14.2 kcal/mol.

In the case of GGCCGCGGAAACGCGACC ((.((((....)))).)), the Tm in series [1] was 63.3 °C. The folding enthalpy in series [2] was -19.7 kcal/mol.

Turning to GAACCAGGAAACTGGTCC (.(((((....))))).), the Tm in series [1] came out at 39.5 °C. Besides, the folding enthalpy in series [2] is -12.6 kcal/mol.

As for GTAAAAGCGAAAGCTTAC (((..(((....)))))), the Tm in series [1] was 35.9 °C. The folding enthalpy in series [2] is -11.6 kcal/mol.

As for GATCTACTAATAGATC ((((((....)))))), the Tm in series [1] was 38.9 °C. In addition, the folding enthalpy in series [2] was -27.3 kcal/mol.

Turning to GGTCCCGAAAGGGCACC ((((((....))).))), in series [1], the Tm turned out to be 53.5 °C. For the same sequence, the folding enthalpy in series [2] is -16.6 kcal/mol.

As for GATCTCAGATGAGATC ((((((....)))))), the Tm in series [1] amounted to 52.5 °C. The folding enthalpy in series [2] is -36.3 kcal/mol.

For the sequence GTACTCGAAAGAGGTTAC ((((((....)))..))), in series [1], the Tm was determined as 26.6 °C. In addition, the folding enthalpy in series [2] is -8.46 kcal/mol.

On to GAGAGGGGAAACCCTCCC (.(((((....))))).), for which the Tm in series [1] was determined as 41.2 °C. The folding enthalpy in series [2] was -13.7 kcal/mol.

For the sequence GATCGGGATACCGATC ((((((....)))))), the Tm in series [1] amounted to 65.7 °C. The folding enthalpy in series [2] was -45.8 kcal/mol.

Consider GATCTATAATAGATC ((((((...)))))), for which the Tm in series [1] came to 38.3 °C. Further, in series [2], the folding enthalpy is -21.8 kcal/mol.

For GGAGCTACGAAAGTATCC (((..(((....)))))), the Tm in series [1] is 19.7 °C. Further, in series [2], the folding enthalpy was -5.61 kcal/mol.

Turning to CGGACGGAAACGTCCCG ((((((....))).))), the Tm in series [1] was found to be 50.7 °C. Moreover, in series [2], the folding enthalpy was -10.8 kcal/mol.

As to GCGACTGGAAACGGTCGC (((((.(....).))))), the Tm in series [1] turned out to be 64.7 °C. Besides, the folding enthalpy in series [2] is -46.3 kcal/mol.

GGGTGCGGAAACGCGTCC ((..(((....)))..)): the Tm in series [1] was found to be 50.9 °C. In addition, the folding enthalpy in series [2] is -19.7 kcal/mol.

On to GATCTGATGCCAGATC ((((((....)))))), for which, in series [1], the Tm amounted to 47.5 °C. The folding enthalpy in series [2] is -33.4 kcal/mol.

With GATCGTGCTTACGATC ((((((....)))))), the Tm in series [1] was 56.4 °C. In addition, the folding enthalpy in series [2] was -38.4 kcal/mol.

On to GAATCGCGAAAGCGCTTC (((.(((....))).))), for which, in series [1], the Tm was found to be 43.2 °C. The folding enthalpy in series [2] is -18.1 kcal/mol.

As to GATCGACATCTCGATC ((((((....)))))), the Tm in series [1] came to 50.3 °C. Further, the folding enthalpy in series [2] was -36 kcal/mol.

Turning to GATGTGGGAAACTACATC (((((.(....).))))), the Tm in series [1] is 44.9 °C. The folding enthalpy in series [2] is -36.5 kcal/mol.

Turning to GATTCCCGAAAGGGTATC (((.(((....))).))), the Tm in series [1] came out at 45.6 °C. Moreover, the folding enthalpy in series [2] was -23.4 kcal/mol.

Take GCGTTGCGAAAGCATGGC ((..(((....)))..)): the Tm in series [1] came to 42.9 °C. Further, the folding enthalpy in series [2] is -18.9 kcal/mol.

As for GCGTCGCACGC ((((...)))), in series [1], the Tm is 64.5 °C. For the same sequence, in series [2], the folding enthalpy is -17.5 kcal/mol.

GGAGTCACGAAAGTGTCC (((..(((....)))))): the Tm in series [1] was 32.1 °C. Moreover, in series [2], the folding enthalpy was -13.7 kcal/mol.

For GACTGGGGAAACCCAGCC (.(((((....))))).), the Tm in series [1] amounted to 44.7 °C. In series [2], the folding enthalpy is -15.4 kcal/mol.

Turning to GATCCACAGTGGATC ((((((...)))))), the Tm in series [1] was found to be 49.7 °C. For the same sequence, the folding enthalpy in series [2] was -40.5 kcal/mol.

As to CGAAATCGGAAACGATCG (((..(((....)))))), in series [1], the Tm turned out to be 34 °C. For the same sequence, in series [2], the folding enthalpy was -22.6 kcal/mol.

As for GCTAGGCGAAAGCCTCGC ((.((((....)))).)), the Tm in series [1] is 58.9 °C. In addition, the folding enthalpy in series [2] is -17.8 kcal/mol.

Regarding GGCGCCGAAAGGCGGGCC ((((((....)))..))), the Tm in series [1] was 60.4 °C. Besides, the folding enthalpy in series [2] is -9.79 kcal/mol.

GCCGGGGGAAACCTCGGC ((((.((....)).)))): the Tm in series [1] was found to be 66.7 °C. In series [2], the folding enthalpy is -37.9 kcal/mol.

Turning to GTTCAGGGAAACCTGAAC (((((((....))))))), in series [1], the Tm is 60.4 °C. In series [2], the folding enthalpy is -43.2 kcal/mol.
